Consider 8 molecules from ChEMBL document CHEMBL4814057, “4-4-(Anilinomethyl)-3-[4-(trifluoromethyl)phenyl]-1H-pyrazol-1-ylbenzoic acid derivatives as potent anti-gram-positive bacterial agents” (Eur J Med Chem, 2021).

In brackets after ≈: the same amount, converted by molar mass. Activity calls are given as the source filed them.

Assay [1] relates to Staphylococcus aureus. Description: Antimicrobial activity against methicillin-sensitive Staphylococcus aureus clinical isolate 1088626 by CLSI-based broth microdilution assay. The class given is functional. A general note: Broth dilution looks for growth in wells or tubes with falling amounts of substance.
In assay [2] the test system is Staphylococcus aureus. Put plainly: Antimicrobial activity against methicillin-resistant Staphylococcus aureus clinical isolate 1088610 by CLSI-based broth microdilution assay. The format is functional.
Assay [3] relates to Enterococcus faecium. Put plainly: Antimicrobial activity against vancomycin-resistant Enterococcus faecium clinical isolate 1091563 by CLSI-based broth microdilution assay. The class given is functional.
Assay [4] relates to Enterococcus faecium. Description: Antimicrobial activity against vancomycin-resistant Enterococcus faecium clinical isolate 1088228 by CLSI-based broth microdilution assay. The format is functional.
Assay [5] deals with Enterococcus faecium. Description: Antimicrobial activity against vancomycin-resistant Enterococcus faecium clinical isolate 1094112 by CLSI-based broth microdilution assay. The class given is functional.
The test system of assay [6] is Enterococcus faecium. Put plainly: Antimicrobial activity against vancomycin-resistant Enterococcus faecium clinical isolate 1088925 by CLSI-based broth microdilution assay. The class given is functional.
The test system of assay [7] is Staphylococcus aureus. Description: Antimicrobial activity against methicillin-resistant Staphylococcus aureus clinical isolate 1089106 by CLSI-based broth microdilution assay. The class given is functional.
Assay [8] has as its system Enterococcus faecium. Description: Antimicrobial activity against vancomycin-resistant Enterococcus faecium clinical isolate 1089544 by CLSI-based broth microdilution assay. The format is functional.
The subject of assay [9] is Enterococcus faecium. Description: Antimicrobial activity against vancomycin-resistant Enterococcus faecium clinical isolate 1091720 by CLSI-based broth microdilution assay. The format is functional.
Assay [10] deals with Staphylococcus aureus. Put plainly: Antimicrobial activity against methicillin-sensitive Staphylococcus aureus clinical isolate 1088105 by CLSI-based broth microdilution assay. The class given is functional.
Assay [11] concerns Enterococcus faecium. Description: Antimicrobial activity against vancomycin-resistant Enterococcus faecium clinical isolate 1091282 by CLSI-based broth microdilution assay. The class given is functional.
The subject of assay [12] is Enterococcus faecium. Put plainly: Antimicrobial activity against vancomycin-resistant Enterococcus faecium clinical isolate 1088051 by CLSI-based broth microdilution assay. The class given is functional.
Assay [13] relates to Enterococcus faecium. Description: Antimicrobial activity against vancomycin-resistant Enterococcus faecium clinical isolate 1088168 by CLSI-based broth microdilution assay. The format is functional.
Assay [14] relates to Enterococcus faecium. Description: Antimicrobial activity against vancomycin-resistant Enterococcus faecium clinical isolate 1100440 by CLSI-based broth microdilution assay. The class given is functional.
Assay [15] relates to Staphylococcus aureus. Put plainly: Antimicrobial activity against methicillin-sensitive Staphylococcus aureus ATCC 29213 by CLSI-based broth microdilution assay. The format is functional.
The subject of assay [16] is Staphylococcus aureus. Put plainly: Antimicrobial activity against methicillin-resistant Staphylococcus aureus clinical isolate 1088064 by CLSI-based broth microdilution assay. The format is functional.
Assay [17] relates to Staphylococcus aureus. Description: Antimicrobial activity against methicillin-resistant Staphylococcus aureus clinical isolate 1088888 by CLSI-based broth microdilution assay. The format is functional.
For assay [18], the system named is Staphylococcus aureus. Put plainly: Antibacterial activity against methicillin resistant Staphylococcus aureus ATCC 700699 persisters assessed as reduction in viability at 64 times MIC by colony counting method. The class given is functional, organism-based. The procedure, abridged: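 Stationary-phase S. aureus from overnight CAMHB culture (35 °C, 200 rpm), washed thrice in PBS, diluted to ~5 × 10^8 CFU/ml. Incubated with antibiotic at 35 °C, 200 rpm. Aliquots taken at set times, washed, serially diluted in PBS, drop-plated (6 × 6) on TSA with 5% sheep blood. Colonies counted after 18–20 h at 35 °C. Triplicates.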

Assay [19] concerns Enterococcus faecalis. Put plainly: Antibiofilm activity against Enterococcus faecalis ATCC 29212 assessed as inhibition of biofilm formation at 2 times MIC after 24 hrs by crystal violet staining based assay relative to control. The format is functional. Also noted: scale not given: the % may be the effect or the level left. The procedure, abridged: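 Overnight culture brought to 0.5 McFarland in PBS, diluted 1:100 in CAMHB with 1% glucose. Inhibition: cells plus compound (in DMSO) at 2x, 1x, 0.5xMIC, 24 h at 35 °C, triplicate. Destruction: 24 h biofilm grown without drug, washed, fresh medium with compound, further 24 h. Then washed, dried, 0.1% crystal violet, solubilized in 33% acetic acid, OD 620 nm. Controls are DMSO-only and broth-only wells.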

For assay [20], the system named is Staphylococcus epidermidis. Description: Antimicrobial activity against methicillin-resistant Staphylococcus epidermidis ATCC 700296 assessed as bacterial growth inhibitions by CLSI protocol based microdilution method. The format is functional.
Assay [21] deals with Staphylococcus aureus. Description: Antimicrobial activity against methicillin-resistant Staphylococcus aureus ATCC 33591 assessed as bacterial growth inhibitions by CLSI protocol based microdilution method. The format is functional.
The test system of assay [22] is Enterococcus faecalis. Description: Antimicrobial activity against vancomycin-susceptible Enterococcus faecalis ATCC 29212 assessed as bacterial growth inhibitions by CLSI protocol based microdilution method.
The test system of assay [23] is Staphylococcus aureus. Put plainly: Antimicrobial activity against methicillin-susceptible Staphylococcus aureus ATCC 25923 assessed as bacterial growth inhibitions by CLSI protocol based microdilution method. The format is functional.
In assay [24] the test system is Enterococcus faecium. Description: Antimicrobial activity against vancomycin-resistant Enterococcus faecium ATCC 700221 assessed as bacterial growth inhibitions by CLSI protocol based microdilution method. The format is functional.
The subject of another assay is Bacillus subtilis. Put plainly: Antimicrobial activity against Bacillus subtilis ATCC 6623 assessed as bacterial growth inhibitions by CLSI protocol based microdilution method. The class given is functional. The procedure, abridged:
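Broth microdilution starting at 50 µg/ml with 2-fold serial dilutions; run in triplicate.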

The test system of assay [25] is Staphylococcus aureus. Put plainly: Antimicrobial activity against antibiotic-resistant Staphylococcus aureus BM-2312 assessed as bacterial growth inhibitions by CLSI protocol based microdilution method. The class given is functional.
The subject of assay [26] is Staphylococcus aureus. Put plainly: Antimicrobial activity against methicillin-resistant Staphylococcus aureus ATCC 33592 assessed as bacterial growth inhibitions by CLSI protocol based microdilution method. The format is functional.
In assay [27] the test system is Staphylococcus aureus. Put plainly: Antimicrobial activity against methicillin-resistant Staphylococcus aureus ATCC 700699 assessed as bacterial growth inhibitions by CLSI protocol based microdilution method. The class given is functional.

Regarding `Cc1onc(-c2ccccc2)c1C(=O)N[C@@H]1C(=O)N2[C@@H]1SC(C)(C)[C@@H]2C(=O)O` [OXACILLIN], the MIC with Staphylococcus aureus [1] is 0.5 µg/mL (≈ 1.25 µM); with Staphylococcus aureus [2] it was 0.5 µg/mL (≈ 1.25 µM); against Enterococcus faecium [3], over 32 µg/mL; in the assay on Enterococcus faecium [4], over 32 µg/mL; in the assay on Enterococcus faecium [5], over 32 µg/mL; against Enterococcus faecium [6], over 32 µg/mL. Also, the MIC in the assay on Staphylococcus aureus [7] was 1 µg/mL (≈ 2.49 µM); with Enterococcus faecium [8] it was over 32 µg/mL; with Enterococcus faecium [9] it was over 32 µg/mL; with Staphylococcus aureus [10], 1 µg/mL (≈ 2.49 µM); in the assay on Enterococcus faecium [11] it was over 32 µg/mL; against Enterococcus faecium [12], over 32 µg/mL. Also, the MIC against Enterococcus faecium [13] was over 32 µg/mL; with Enterococcus faecium [14], over 32 µg/mL; in the assay with Staphylococcus aureus [15], 1 µg/mL (≈ 2.49 µM); in the assay with Staphylococcus aureus [16] it was 0.5 µg/mL (≈ 1.25 µM); against Staphylococcus aureus [17], 1 µg/mL (≈ 2.49 µM).
Take GENTAMICIN: the result with Staphylococcus aureus [18] was inactive.
For `O=C(O)c1ccc(-n2cc(CNc3cc(Cl)c(F)c(Cl)c3F)c(-c3ccc(C(F)(F)F)cc3)n2)cc1`, in the assay with Enterococcus faecalis [19], the Activity is reported as 80%. In addition, the MIC (in assay [20]; in the assay with Staphylococcus aureus [21]; in the assay on Enterococcus faecalis [22]; with Staphylococcus aureus [23]; in the assay on Enterococcus faecium [24]; in the assay with Bacillus subtilis) was 0.78 µg/mL (≈ 1.44 µM) throughout. The MIC in the assay with Staphylococcus aureus [25], in the assay with Staphylococcus aureus [26] and in the assay with Staphylococcus aureus [27] was 0.78 µg/mL (≈ 1.44 µM) each time.
Regarding `O=C(O)c1ccc(-n2cc(CNc3cc(F)c(F)c(F)c3)c(-c3ccc(C(F)(F)F)cc3)n2)cc1`, the MIC in assay [20] was determined as 1.56 µg/mL (≈ 3.17 µM); in the assay on Staphylococcus aureus [21], 0.78 µg/mL (≈ 1.59 µM); in the assay with Enterococcus faecalis [22] it was 1.56 µg/mL (≈ 3.17 µM); in the assay on Staphylococcus aureus [23], 0.78 µg/mL (≈ 1.59 µM); with Enterococcus faecium [24] it was 0.78 µg/mL (≈ 1.59 µM); with Bacillus subtilis, 0.78 µg/mL (≈ 1.59 µM). Further, the minimum inhibitory concentration (MIC) in the assay with Staphylococcus aureus [25], with Staphylococcus aureus [26] and in the assay with Staphylococcus aureus [27] was 0.78 µg/mL (≈ 1.59 µM) in each case.
With `O=C(O)c1ccc(-n2cc(CNc3cc(C(F)(F)F)ccc3F)c(-c3ccc(C(F)(F)F)cc3)n2)cc1`, the MIC in [20] was found to be 3.12 µg/mL (≈ 5.96 µM); in the assay on Staphylococcus aureus [21], 0.78 µg/mL (≈ 1.49 µM); with Enterococcus faecalis [22], 6.25 µg/mL (≈ 11.9 µM); in the assay on Staphylococcus aureus [23], 1.56 µg/mL (≈ 2.98 µM); with Enterococcus faecium [24] it was 1.56 µg/mL (≈ 2.98 µM); in the assay on Bacillus subtilis, 0.78 µg/mL (≈ 1.49 µM). In addition, the figures for the MIC in the assay on Staphylococcus aureus [25], in the assay on Staphylococcus aureus [26] and in the assay on Staphylococcus aureus [27] were 0.78 µg/mL (≈ 1.49 µM), 1.56 µg/mL (≈ 2.98 µM) and 0.78 µg/mL (≈ 1.49 µM), respectively.
As for `O=C(O)c1ccc(-n2cc(CNc3ccc(F)c(Cl)c3F)c(-c3ccc(C(F)(F)F)cc3)n2)cc1`, the MIC in [20] came to 1.56 µg/mL (≈ 3.07 µM); with Staphylococcus aureus [21] it was 1.56 µg/mL (≈ 3.07 µM); in the assay on Enterococcus faecalis [22], 6.25 µg/mL (≈ 12.3 µM); in the assay on Staphylococcus aureus [23], 1.56 µg/mL (≈ 3.07 µM); with Enterococcus faecium [24] it was 1.56 µg/mL (≈ 3.07 µM); in the assay on Bacillus subtilis it was 0.78 µg/mL (≈ 1.54 µM). Further, the minimal inhibitory concentration (MIC) with Staphylococcus aureus [25], in the assay with Staphylococcus aureus [26] and with Staphylococcus aureus [27] was 1.56 µg/mL (≈ 3.07 µM) in each case.
Consider `O=C(O)c1ccc(-n2cc(CNc3ccccc3)c(-c3ccc(C(F)(F)F)cc3)n2)cc1`, for which the minimum inhibitory concentration (MIC) in [20] is 12.5 µg/mL (≈ 28.6 µM); in the assay with Staphylococcus aureus [21], 6.25 µg/mL (≈ 14.3 µM); in the assay with Enterococcus faecalis [22] it was 25 µg/mL (≈ 57.2 µM); in the assay on Staphylococcus aureus [23], 12.5 µg/mL (≈ 28.6 µM); in the assay with Enterococcus faecium [24], 6.25 µg/mL (≈ 14.3 µM); with Bacillus subtilis, 3.12 µg/mL (≈ 7.13 µM). The minimum inhibitory concentration (MIC) in the assay with Staphylococcus aureus [25] was found to be 12.5 µg/mL (≈ 28.6 µM); with Staphylococcus aureus [26] it was 6.25 µg/mL (≈ 14.3 µM); in the assay with Staphylococcus aureus [27] it was 6.25 µg/mL (≈ 14.3 µM).
Turning to `O=C(O)c1ccc(-n2cc(CNc3cc(Br)cc(C(F)(F)F)c3)c(-c3ccc(C(F)(F)F)cc3)n2)cc1`, the MIC in assay [20] is 1.56 µg/mL (≈ 2.67 µM); in the assay on Staphylococcus aureus [21], 3.12 µg/mL (≈ 5.34 µM); with Enterococcus faecalis [22], 0.78 µg/mL (≈ 1.33 µM); with Staphylococcus aureus [23], 0.78 µg/mL (≈ 1.33 µM); in the assay with Enterococcus faecium [24], 0.78 µg/mL (≈ 1.33 µM); in the assay on Bacillus subtilis, 0.78 µg/mL (≈ 1.33 µM). Moreover, the minimal inhibitory concentration (MIC) in the assay with Staphylococcus aureus [25], with Staphylococcus aureus [26] and in the assay with Staphylococcus aureus [27] was 0.78 µg/mL (≈ 1.33 µM) each time.

Broadly, the MIC is the smallest concentration in the dilution series that meets the test's criterion for growth inhibition.
